These results are taken from article PMC10125367 (ACS Bio & Med Chem Au, 2022).

The structures appear in SMILES notation.

For one data set, the target named is KRAS(WT) with SOS (Homo sapiens, UniProt P01116). The data set can be described thus: SOS-mediated GDP/GTP nucleotide exchange. Type of data set: biochemical. The essentials:
(§1)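 Recombinant KRAS(WT), BODIPY-GTP (BGTP) and, for SOS-mediated exchange, SOS are each at 0.5 μM. Buffer is 25 mM Tris Cl pH 7.5, 50 mM NaCl, 10 mM MgCl2, with test compound at 0–50 μM. Fluorescence rise on BGTP binding is normalised to the 60 s and KRAS-alone maximum values. Rates come from linear (intrinsic) or single-exponential (SOS) fits, and EC50 from fitting rate versus concentration.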

The nature of data set [1]: Microsomal stability. Type of data set: in vitro ADME. To be noted: mouse, microsomes.
The target in the next data set is GDP-KRAS(Q61H) (Homo sapiens, UniProt P01116, Q61H). The data set can be described thus: Isothermal titration calorimetry. Type of data set: binding.
The target of data set [2] is T1, KRAS(G12D) (Homo sapiens, UniProt P01116, G12D). The data set can be described thus: Microscale thermophoresis. Type of data set: binding. To be noted: Kd from MST, GDP-bound KRAS(G12D).
For data set [3], the target named is T2, KRAS(WT) (Homo sapiens, UniProt P01116). The data set can be described thus: Intrinsic GDP/GTP nucleotide exchange. Type of data set: biochemical. The procedure, abridged: as §1
In data set [4] the test system is MIAPaCa-2 xenograft tumor. Briefly: MIAPaCa-2 subcutaneous xenograft tumor model. Type of data set: in vivo, mouse. To be noted: 5 mg/kg IP. The essentials:
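Nude mice received MIAPaCa-2 cells subcutaneously in the hind flank and were split after 3 days into groups of equal mean tumour volume (8 vehicle, 7 treated). Dosing was 5 mg/kg test compound in corn oil, or DMSO in corn oil, intraperitoneally 5 days/week. Caliper volumes, (length × width²)/2, were taken twice weekly and body weights weekly. Tumour lysates were blotted for p-ERK, total ERK and GAPDH.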

Another data set addresses GDP-KRAS(WT) (Homo sapiens, UniProt P01116). The data set can be described thus: Isothermal titration calorimetry. To be noted: Kd from ITC, GDP-bound KRAS(WT), 25 °C. Type of data set: binding.
For another data set, the target named is KRAS(Q61H) (Homo sapiens, UniProt P01116, Q61H). The data set can be described thus: Microscale thermophoresis. Type of data set: binding.
Data set [5] concerns cancer cells expressing various mutants of KRAS. Briefly: Cell proliferation, summary. Type of data set: cell-based.
For the next data set, the target named is GDP-KRAS(G13D) (Homo sapiens, UniProt P01116, G13D). Briefly: Isothermal titration calorimetry. Type of data set: binding.
The target of a further data set is GDP-KRAS(G12C) (Homo sapiens, UniProt P01116, G12C). The data set can be described thus: Isothermal titration calorimetry. Type of data set: binding.
The target in the next data set is KRAS(G12C) (Homo sapiens, UniProt P01116, G12C). Briefly: Microscale thermophoresis. Type of data set: binding.
In data set [6] the target is T1, KRAS(G12D). The data set can be described thus: Intrinsic fluorescence. Type of data set: binding. To be noted: 0 to 50 µM ligand, 2 µM KRAS; qualitative.
In data set [7] the test system is BHK cells expressing GFP-tagged KRAS(G12D). Briefly: Cell signaling assay. Type of data set: cell-based, baby hamster. The procedure, abridged: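 Whole-cell lysates were immunoblotted for phospho-c-Raf, phospho-ERK and phospho-AKT, with vinculin as loading control. Levels were quantified relative to DMSO, averaged from three independent experiments and compared by unpaired Student's t test.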

Data set [8] can be described thus: Microsomal stability. Type of data set: in vitro ADME. To be noted: rat, microsomes.
Another data set concerns the target HRAS (Homo sapiens, UniProt P01112). The data set can be described thus: Thermal shift assay. Type of data set: binding. To be noted: 50 μM compound.
Data set [9] has as its target T2, KRAS(WT). The data set can be described thus: Microscale thermophoresis. Type of data set: binding. To be noted: Kd from MST, GDP-bound KRAS(WT).
In a further data set the target is GDP-KRAS(G12D) (Homo sapiens, UniProt P01116, G12D). The data set can be described thus: Isothermal titration calorimetry. Type of data set: binding.
The next data set has as its target KRAS with SOS (Homo sapiens, UniProt P01116). Briefly: SOS-mediated nucleotide release. Type of data set: biochemical. To be noted: 50 µM ligand, 100 µM GTP, 0.5 µM SOS.
The target of data set [10] is T2, KRAS(WT). Briefly: Intrinsic fluorescence. Type of data set: binding. To be noted: 0 to 50 µM ligand, 2 µM KRAS; qualitative.
The next data set addresses KRAS (Homo sapiens, UniProt P01116). The data set can be described thus: Intrinsic nucleotide release. Type of data set: biochemical. To be noted: 50 µM ligand, 100 µM GTP.
In the next data set the target is NRAS (Homo sapiens, UniProt P01111). Briefly: Thermal shift assay. Type of data set: binding. To be noted: 50 μM compound.
Data set [11] in a line: Microsomal stability. Type of data set: in vitro ADME. To be noted: human, microsomes.
The target of data set [12] is KRAS(G12D)-RafRBD interaction (Homo sapiens, UniProt P01116, G12D). The data set can be described thus: RBD pull-down assay in BHK cell lysates. Type of data set: cell-based, baby hamster. To be noted: lysates treated with 10 μM or more, 1 h. The procedure, abridged: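 GTP-bound GFP-KRAS(G12D) and endogenous RAS were pulled down with GST-c-Raf RBD and detected by western blot, with total GFP-KRAS(G12D) and total RAS as loading controls. Signals were normalised to DMSO and averaged over three independent experiments, with unpaired Student's t test.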

In another data set the test system is MDR1. Briefly: Permeability and efflux in MDR1-MDCK cell monolayer system. To be noted: dog, MDCK-MDR1. Type of data set: in vitro ADME.
The next data set deals with MDR1-MDCK cell monolayer. Described as above. Type of data set: in vitro ADME. To be noted: corrected for cell volume on donor side.
The next data set deals with MDR1 (P-gp). The data set is described as above. Type of data set: in vitro ADME. To be noted: dog.
In a further data set the test system is SOS. To be noted: read-out: IC50 in vitro; inhibits SOS; ref 20 Kessler, et al.; cited from earlier work.
Another data set deals with Raf. To be noted: read-out: IC50 in vitro; inhibits Raf; ref 20 Kessler, et al.; cited from earlier work.
Setting [13] is: MDCK-MDR1, Papparent efflux ratio (ER).

Chain of HRAS (P01112 whole entry): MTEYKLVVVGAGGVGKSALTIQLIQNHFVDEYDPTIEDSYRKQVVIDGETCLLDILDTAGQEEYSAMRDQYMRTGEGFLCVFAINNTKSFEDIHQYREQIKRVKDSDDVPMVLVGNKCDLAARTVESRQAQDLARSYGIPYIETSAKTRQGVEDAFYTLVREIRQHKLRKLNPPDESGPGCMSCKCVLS
Chain of NRAS (P01111 whole entry): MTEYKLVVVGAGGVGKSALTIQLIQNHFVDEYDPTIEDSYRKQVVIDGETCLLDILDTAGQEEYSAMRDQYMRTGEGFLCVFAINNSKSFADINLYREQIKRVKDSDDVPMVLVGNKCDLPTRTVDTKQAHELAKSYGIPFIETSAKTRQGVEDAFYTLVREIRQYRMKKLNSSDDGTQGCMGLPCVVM

Turning to `O=C(O)c1cc(NC(=O)C2CC2c2ccccc2)ccc1O` (centres unmarked) [ACA-14, 2-hydroxy-5-{[(2-phenylcyclopropyl)carbonyl]amino} benzoic acid], the EC50 at KRAS(WT) with SOS stood at 2100 ± 400 nM; on KRAS(WT) [3], 3800 ± 600 nM. Further, the Intrinsic clearance in “Microsomal stability [1]”, in the data set “Microsomal stability [8]” and in the data set “Microsomal stability [11]” was under 0.3 mL/min/g each time. For the same molecule, the half-life in the data set “Microsomal stability [1]”, in the data set “Microsomal stability [8]” and in “Microsomal stability [11]” was over 3 h in each case. For the same molecule, the Kd is 1040 nM on GDP-KRAS(Q61H); over 50000 nM on KRAS(G12D) [2]; 1100 nM on GDP-KRAS(WT); 20 ± 10 nM on KRAS(Q61H); 34100 nM on GDP-KRAS(G13D); 11800 nM on GDP-KRAS(G12C). In addition, the Kd on KRAS(G12C) was 340 ± 70 nM; at KRAS(WT) [9], 4500 ± 1500 nM; at GDP-KRAS(G12D) it was 45900 nM. Besides, in data set [4] (nude mice, 5 days per week), the “Weight gain of treated mice” value is given as “did not affect weight gain”. Moreover, the Tumor growth entry in [4] (nude mice, 5 days per week, maintained until day 20) is “small but statistically significant reduction”. Also, in data set [4] (tumor lysates), the “ERK activation within tumors (p-ERK western blot)” value is recorded as “small but significant reduction”. In [5], the “Concentration required to inhibit proliferation” value was over 20 µM. Moreover, the “Change in intrinsic fluorescence of the compound on mixing with protein” value on KRAS(G12D) [6] and on KRAS(WT) [10] was “concentration-dependent changes” in each case. Also, the “Concentration required to inhibit MAPK signaling” value in data set [7] is over 20 µM. Also, the “Level of phosphorylated ERK (p-ERK)” value in data set [7] (3 h, serum-starved) is given as “significantly reduced”. In addition, in data set [7] (3 h, serum-starved), the “Level of phosphorylated c-Raf (p-cRaf)” value was “significantly reduced”. Besides, the p-AKT level result in data set [7] (3 h, serum-starved, concentration range tested) was “little effect”. The “Change in melting temperature (Tm)” value on HRAS and at NRAS was “no measurable change” in each case. In addition, the “Effect on rate of SOS-mediated GDP release” value on KRAS with SOS is listed as “lack of effect”. Moreover, the “Effect on rate of intrinsic GDP release” value on KRAS is on record as “lack of effect”. Besides, in [12], the “Level of GFP-tagged GTP-KRAS(G12D) pulled down by c-Raf RBD” value is “significantly reduced”. The “Level of endogenous RAS pulled down by c-Raf RBD” value in data set [12] is “significantly reduced”. Besides, in the data set with MDR1, the Papp A→B was determined as 5.42 ×10⁻⁶ cm/s. Moreover, the Papp B→A in the data set on MDR1 came out at 3.51 ×10⁻⁶ cm/s. Further, the “Pexact, A > B” value with MDR1-MDCK cell monolayer was found to be 5.355 ×10⁻⁶ cm/s. Further, the “Pexact, B > A” value with MDR1-MDCK cell monolayer is 3.833 ×10⁻⁶ cm/s. Also, the efflux ratio in the data set on MDR1 (P-gp) (setting [13]) came to 0.65; with MDR1 (P-gp) (MDCK-MDR1, Pexact efflux ratio), 0.72.

As for `Cn1cnc(Cn2ccc3ccc(CNCc4[nH]c5ccccc5c4[C@H]4NC(=O)c5ccc(O)cc54)cc32)c1` [BI-2852], the IC50 with SOS and in the data set on Raf was 500 to 700 nM throughout.

As to `CC(C)CN(C[C@@H](O)[C@H](Cc1ccccc1)NC(=O)O[C@H]1CCOC1)S(=O)(=O)c1ccc(N)cc1` [amprenavir], in the data set with MDR1, the Papp A→B stood at 1.65 ×10⁻⁶ cm/s and the Papp B→A was 17.1 ×10⁻⁶ cm/s. In addition, in the data set with MDR1-MDCK cell monolayer, the “Pexact, A > B” value was found to be 1.436 ×10⁻⁶ cm/s and the “Pexact, B > A” value was 24.325 ×10⁻⁶ cm/s. For the same molecule, the efflux ratio in the data set on MDR1 (P-gp) (setting [13]) was determined as 10.3. Besides, in the data set on MDR1 (P-gp) (MDCK-MDR1, Pexact efflux ratio), the efflux ratio is 16.9.

In the data set with MDR1, `CC(C)NCC(O)COc1cccc2ccccc12` (centres unmarked) [propranolol] came in with a Papp A→B of 31.2 ×10⁻⁶ cm/s and a Papp B→A of 15 ×10⁻⁶ cm/s. For the same molecule, in the data set on MDR1-MDCK cell monolayer, the “Pexact, A > B” value was found to be 39.979 ×10⁻⁶ cm/s and the “Pexact, B > A” value was determined as 20.715 ×10⁻⁶ cm/s. Further, the efflux ratio in the data set with MDR1 (P-gp) (setting [13]) was found to be 0.48. In addition, the efflux ratio in the data set with MDR1 (P-gp) (MDCK-MDR1, Pexact efflux ratio) was found to be 0.52.
